proCasp7 act – activates human procaspase-7, counter-screen for procaspase-3 activators. P55210. recombinant procaspase-7, Ac-DEVD-pNA absorbance 405 nm; D23A/D198A/D206A triple mutant, cannot self-cleave; scale: DMSO 0, 5 µM enzyme 100. activation, % at 8.5 µM. 0.093% of 330,000 active. AID 463210;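 active means percent activation above the screen-wide mean plus 3 SD, cut at about 25% in these data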
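Material: Procaspase-7 triple mutant (PC-7 D3A) | Quantity: 2 µM procaspase-7 mutant as dispensed | Reagent: DEVD-pNA substrate | Times: 1 h preincubation, 2 h reaction | Technique: 405 nm absorbance of p-nitroaniline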
GAA850 FXN act – frataxin GAA850 promoter activation | HEK293 lucGAA850 FXN promoter luciferase reporter, 24 h; percent of 10 µM SAHA response | activation, % at 6 µM | 0.56% of 360,000 active | AID 540364;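 active means activation above the average of all compounds screened plus 3 SD, cutoff fixed separately per campaign, cut at about 7.5% in these data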;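 further: 0% = DMSO wells and 100% = 10 µM SAHA wells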
proCasp3 act – activates human procaspase-3; P42574; recombinant procaspase-3 D3A, Ac-DEVD-pNA absorbance 405 nm; activation, % at 8.5 µM; 0.11% of 330,000 active;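 active means activation above the mean of all tested compounds plus 3 SD, cut at about 21% in these data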;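 further: 0% = DMSO alone and 100% = DMSO wells spiked with extra 5 µM PC-3 D3A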
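Assay system – Procaspase-3 D3A mutant, all three cleavage aspartates alanine · Controls – DMSO-only low control, 5 µM PC-3 D3A high control · Schedule – 1 h compound preincubation, 2 h substrate hydrolysis at 25 °C · Signal – 405 nm absorbance of p-nitroaniline, reads at 0 and 120 min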
Rce1 inhib – yeast Ras-converting enzyme inhibition. 0.27% of 290,000 active. Q03530. calls only. yeast membranes, quenched prenylated peptide cleavage fluorescence;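 active means fall in fluorescence gain of 50% or more versus controls, with final raw signal at or below 3038400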;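 further: plate controls were neutral control wells for no effect and wells lacking membranes for full effect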
Lipid droplet – hepatic lipid droplet formation modulation; AID 1656; AML12 mouse hepatocytes, oleate lipid droplets, BODIPY imaging; 0.4% of 240,000 active; inhibition, % at 6.5 µM;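 active means lipid droplet intensity inhibited by at least 50%, with more than 500 cells counted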
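System: AML12 hepatocytes (mouse). Probe or stimulus: oleic acid at 100 µM to induce lipid droplet formation. Times: overnight treatment with compound plus oleate. Detection: Image-based BODIPY and DAPI two-channel analysis. Evaluation: percent inhibition of filter-corrected integrated lipid droplet intensity per well.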
p-CIP stab down – lowers stability of the mouse p/CIP coactivator protein. Q05BA5. F442A p/CIP-EGFP cells, EGFP fluorescence, 16 h. decrease of EGFP signal, % at 10 µM. 0.01% of 290,000 active. AID 1984;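 active means EGFP signal decrease of at least 30% at 10 µM or well 3 SD below plate mean, unless failing retest; inactive means the rest, including hits failing retest or dose response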
Target sequence (Q05BA5 1-1403): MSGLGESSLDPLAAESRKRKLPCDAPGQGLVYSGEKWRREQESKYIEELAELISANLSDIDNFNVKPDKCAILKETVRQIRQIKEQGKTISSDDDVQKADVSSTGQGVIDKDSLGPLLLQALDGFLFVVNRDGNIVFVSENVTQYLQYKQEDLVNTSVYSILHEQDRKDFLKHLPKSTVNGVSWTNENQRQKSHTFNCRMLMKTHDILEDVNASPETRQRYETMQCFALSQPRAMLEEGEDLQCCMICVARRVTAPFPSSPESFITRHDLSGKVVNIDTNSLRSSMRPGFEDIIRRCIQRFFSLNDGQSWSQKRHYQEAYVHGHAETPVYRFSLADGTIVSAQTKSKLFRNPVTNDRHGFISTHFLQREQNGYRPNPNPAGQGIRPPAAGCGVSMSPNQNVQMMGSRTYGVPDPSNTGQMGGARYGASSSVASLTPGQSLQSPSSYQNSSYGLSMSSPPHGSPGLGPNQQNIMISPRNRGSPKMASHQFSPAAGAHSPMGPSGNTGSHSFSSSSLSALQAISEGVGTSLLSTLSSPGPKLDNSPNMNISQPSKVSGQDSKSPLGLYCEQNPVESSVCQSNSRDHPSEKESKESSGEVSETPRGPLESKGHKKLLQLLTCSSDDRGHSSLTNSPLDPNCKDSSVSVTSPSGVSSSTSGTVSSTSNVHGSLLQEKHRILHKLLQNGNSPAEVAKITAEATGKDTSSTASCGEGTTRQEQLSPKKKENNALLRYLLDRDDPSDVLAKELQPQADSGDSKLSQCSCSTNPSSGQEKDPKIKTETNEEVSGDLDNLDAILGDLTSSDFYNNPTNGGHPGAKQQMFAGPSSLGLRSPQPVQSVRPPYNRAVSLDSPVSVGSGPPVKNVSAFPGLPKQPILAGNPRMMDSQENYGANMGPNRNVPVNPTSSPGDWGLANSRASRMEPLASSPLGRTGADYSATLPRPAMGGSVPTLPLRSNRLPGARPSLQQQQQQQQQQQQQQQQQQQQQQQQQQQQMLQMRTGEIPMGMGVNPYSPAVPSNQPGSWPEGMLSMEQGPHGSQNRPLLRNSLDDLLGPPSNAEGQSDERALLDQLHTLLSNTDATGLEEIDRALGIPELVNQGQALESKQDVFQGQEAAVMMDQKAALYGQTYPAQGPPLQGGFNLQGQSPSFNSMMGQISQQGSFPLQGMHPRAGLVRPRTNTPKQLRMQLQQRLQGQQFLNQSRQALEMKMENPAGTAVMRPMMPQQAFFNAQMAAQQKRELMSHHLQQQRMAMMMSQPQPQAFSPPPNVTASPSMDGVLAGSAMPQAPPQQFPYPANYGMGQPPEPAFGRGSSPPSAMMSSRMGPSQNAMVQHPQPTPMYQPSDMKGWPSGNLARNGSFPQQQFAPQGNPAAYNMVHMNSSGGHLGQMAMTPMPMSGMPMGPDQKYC
GAA30 counter – GAA30 FXN promoter activation counter-screen | activation, % at 6 µM | 66% of 1,900 active | shares compounds with GAA850 FXN act | HEK293 lucGAA30 FXN promoter luciferase, 24 h; DMSO = 0%, 5 µM ipriflavone = 100%;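 active means mean activation above the mean of solvent-only control wells plus 3 SD, cut at about 22% in these data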;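 further: counterscreen of GAA850 promoter hits where activity marks nonselective or luminescence artifacts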
GAA850 confirm – confirmation of GAA850 frataxin (FXN) promoter activators; shares compounds with GAA850 FXN act; HEK293 lucGAA850 FXN promoter luciferase reporter, 24 h; 100% = activation by SAHA; activation, % at 6 µM; 86% of 1,900 active; AID 588351;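 active means mean activation above a set limit taken from the primary screen, cut at about 8% in these data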;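 further: 0% = DMSO wells and 100% = 10 µM SAHA wells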
An asterisk follows results filed as active; i = inactive; x = no result shown. An excerpt weighted towards active compounds, which were near 1.2% of everything screened.

SMILES	proCasp7 act	GAA850 FXN act	proCasp3 act	Rce1 inhib	Lipid droplet	p-CIP stab down	GAA30 counter	GAA850 confirm
O=C(NCc1cccnc1)NC1(C(F)(F)F)Oc2ccc(Cl)cc2O1 (centres undefined)	-3.1	12.3*	2.1	i	6.8	-3.5	25.6*	18.4*
N#CCSc1nc(N)c(C#N)c(C2CCCCC2)c1C#N	9.9	10.7*	4.7	i	x	-19.3	14.5	18.9*
COc1cc2c(cc1NC(=O)C1CCCO1)oc1ccccc12 (centres undefined)	-5.0	8.6*	1.2	i	-20.5	9.8	108.9*	30.5*
Cc1ccc(-c2cc(C(=O)NCCCN3CCOCC3)no2)cc1	10.6	-8.9	12.4	i	19.1	2.6	x	x
CN(CC(=O)Nc1cccc(F)c1)C(=O)CCN1C(=O)C2CC=CCC2C1=O (centres undefined)	9.0	-0.2	5.2	x	x	x	x	x
CCOC(=O)[C@@H](C)N(Cc1ccc(OC)cc1)S(=O)(=O)N(Cc1ccccc1)[C@H](C(=O)OC)C(C)C	9.0	10.7*	2.7	x	x	x	13.2	21.3*
CC(=O)c1cccc(NC(=O)C2(C)Cc3c(-c4cccc(C(F)(F)F)c4)ccnc3O2)c1 (centres undefined)	x	-0.2	x	x	x	x	x	x
COc1cc2sc3cc(NCC[C@@H]4CCCN4C)ccc3c(=O)c2cc1OC	0.6	9.9*	-0.3	x	x	x	83.1*	42.5*
COc1ccc(OC)c(NC(=O)CSc2nncc(=O)n2N)c1	-11.4	1.9	-3.5	i	4.7	-64.5	x	x
CC(NC(=O)c1ccc(NC(=O)CC2SC(N3CCCC3)=NC2=O)cc1)c1ccc(F)cc1 (centres undefined)	12.2	-0.2	-0.8	x	x	x	x	x
CC(Sc1ccc(S(=O)(=O)N2CCN(C)CC2)cn1)C(=O)Nc1cccc(Cl)c1Cl (centres undefined)	x	1.4	x	x	x	x	x	x
COc1cc(C)ccc1OCc1cc(C(=O)N2CCC(c3ccc(F)cc3)C2)no1 (centres undefined)	-7.9	8.9*	0.4	i	-36.8	-5.4	117.3*	35.4*
CN(C(=O)COC(=O)/C=C/c1ccc(Cl)c(Cl)c1)c1c(N)n(Cc2ccccc2)c(=O)[nH]c1=O	3.8	0.6	8.8	i	x	x	x	x
CCOc1ccc(OCC)c(NC(=O)CSCC(=O)O)c1	19.7	-0.8	-2.4	i	x	-20.7	x	x
CCOc1ccc(S(=O)(=O)N2CCCC(C(=O)N3CCOCC3)C2)cc1C (centres undefined)	1.8	-0.7	-8.9	i	-2.3	-10.1	x	x
Nc1nonc1-n1nnc(C(=O)N/N=C/c2ccccc2F)c1-c1cccs1	5.1	0.0	3.6	i	-6.7	11.0	x	x
NS(=O)(=O)c1ccc(CNC(=O)c2ccc3ccccc3n2)cc1	-5.1	1.2	5.5	i	7.4	-4.1	x	x
O=C(Nc1cccc([N+](=O)[O-])c1)c1ccc([N+](=O)[O-])o1	x	0.3	x	x	x	x	x	x
C[C@@H]1CN([C@H](C)CO)C(=O)c2cc(C#CC3CCCCC3)cnc2O[C@H]1CN(C)Cc1cccnc1	x	1.9	x	x	x	x	x	x
COc1cc(/C=N/NC(=O)c2nonc2C)ccc1O	-8.7	0.8	-4.2	i	29.4	-5.8	x	x
N#CCn1c2ccccc2c2nc3ccccc3nc21	-12.7	9.3*	-6.3	i	5.6	-55.8	51.8*	18.3*
Cc1c(C(=O)Nc2ccncc2)sc2nc(-c3ccc(F)cc3)cn12	3.7	14.9*	0.5	i	-25.8	-3.4	45.7*	24.7*
Cc1cccc(/C(N)=N/OC(=O)c2ccc3c(c2)OCO3)c1	-0.9	7.9*	17.3	i	1.8	-6.6	105.0*	38.9*
CC[C@@]12C(=O)N(c3ccc(C)cc3)C(=O)N1[C@H](c1ccc(Br)cc1)[C@@H]1C(=O)N(C(C)(C)C)C(=O)[C@@H]12	-6.5	13.4*	-2.6	i	4.2	-6.4	28.1*	10.2*
CC[C@@]12C(=O)N(c3ccccc3)C(=O)N1[C@H](c1ccc(OC)cc1)[C@@H]1C(=O)N(C(C)(C)C)C(=O)[C@@H]12	5.6	11.3*	0.9	i	x	x	34.9*	14.1*
SMILES	proCasp7 act	GAA850 FXN act	proCasp3 act	Rce1 inhib	Lipid droplet	p-CIP stab down	GAA30 counter	GAA850 confirm
NNC(=O)CN1C(c2cccc(Cl)c2)=Nc2ccc(Br)cc2C1c1ccccc1 (centres undefined)	-0.8	6.0	-0.6	x	x	3.0	x	x
CN(C)Cc1cc(C(C)(C)c2ccccc2)ccc1O	x	-0.4	x	x	x	x	x	x
Cc1cc(NC(=O)NC2(C(F)(F)F)Oc3ccc(Cl)cc3O2)no1 (centres undefined)	-2.8	17.9*	-9.2	i	9.3	-4.9	29.9*	14.6*
O=C(C=C=Nc1ccccc1)C(=O)N=C=Cc1ccccc1	8.6	8.7*	6.0	i	0.1	-12.3	27.1*	29.2*
N#CCCN1CCN(C(=S)c2ccc(-c3ccc(Cl)c(Cl)c3)o2)CC1	-19.2	8.7*	-20.4	i	x	-2.6	72.0*	30.2*
N#Cc1c(-c2ccccc2)cc(C2CC2)nc1N	6.9	8.3*	-3.5	i	x	-7.6	12.8	9.5*
Nc1nc(N)nc(-c2cc([N+](=O)[O-])ccc2O)n1	11.7	16.7*	2.8	x	x	x	69.0*	51.5*
O=C(Nc1ccccc1N1CCCC1)c1ccc([N+](=O)[O-])o1	-11.4	1.2	-14.3	i	2.6	7.3	x	x
COCCNC(=O)C1CCCN(C(=O)COc2ccc(C(C)(C)C)cc2)CC1 (centres undefined)	x	2.9	x	x	x	x	x	x
Cc1ccc(S(=O)(=O)NCCC(=O)NC2CCC(C)CC2)cc1 (centres undefined)	3.6	0.2	4.5	x	x	x	x	x
Cc1cccc(C)c1NC(=O)c1nc(S(=O)(=O)Cc2ccccc2)ncc1Cl	-3.6	8.2*	-3.6	i	-2.7	-20.3	-35.9	20.2*
CCc1nc2ccc(C(=O)N3CCN(C(=O)c4ccco4)CC3)cn2c1N(CCC(C)C)CCN(C)C	x	-1.3	x	x	x	x	x	x
O=C(NCCc1ccccc1)c1coc(=O)c(Br)c1	x	8.0*	x	i	-1.8	-10.4	-2.1	20.6*
COc1ccccc1NC(=O)Nc1cccc(C)n1	x	0.6	x	i	1.1	-10.9	x	x
CC(C)CN1CCN(C(=O)COC(=O)c2ccc(S(C)(=O)=O)c([N+](=O)[O-])c2)CC1	x	9.7*	x	x	x	x	70.2*	14.9*
CCc1ccc(/C=c2\s/c(=C\C(=O)C(C)(C)C)[nH]c2=O)cc1	-26.1	0.2	-20.2	i	49.7	0.6	x	x
O=C1c2cccc3c(N4CCCCC4)ccc(c23)C(=O)N1CCO	-3.5	8.3*	-7.3	i	x	-313.9	88.5*	33.2*
CCCc1cc(=O)oc2cc(OCC(=O)NCC(O)c3ccccc3)ccc12 (centres undefined)	2.4	-2.4	2.3	i	-0.7	-1.9	x	x
COc1ccc2oc(=Nc3ccccc3)c(-c3nc4ccccc4[nH]3)cc2c1	-1.6	7.9*	0.0	i	4.4	3.2	109.3*	39.0*
COc1ccc(C(=O)N/C(N)=N/c2nc3ccccc3o2)cc1	3.6	1.3	6.6	i	x	-5.9	x	x

Screens deposited in PubChem by several laboratories.
